In ChEMBL document CHEMBL1122247, “2-(6-carboxyhexyl)cyclopentanone hexylhydrazone. A potent and time-dependent inhibitor of platelet aggregation” (1983) one finds Inhibition, inhibition and time to complete inhibition data, which are given here for 3 compounds.

In general, Inhibition refers to the drop in the measured response relative to a control, in per cent. Read a high Inhibition as a response far below the control. The inhibition is the percentage by which the read-out fell short of the control. A higher inhibition goes with a strong effect.

SMILES strings stand for the structures.

A short description of assay [1]: Tested for effect of plasma containing platelets (PRP) against U-46,619 (1 uM) at 25 uM concentration. The format is functional, Homo sapiens. A digest of the protocol: (§1)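 Human platelet-rich plasma was pretreated 1 min with 25–100 μM agent, then challenged with arachidonic acid (500 μM) or U46619 (1 μM). Aggregation was followed turbidimetrically (Born) at 37 °C. Percent inhibition versus vehicle controls was read 3 min after agonist. Results are mean ± SEM from at least three separate blood donors.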

Assay [2] in a line: Tested for effect of plasma containing platelets (PRP) against arachidonic acid (500 uM) at 25 uM concentration. The format is functional, Homo sapiens. A digest of the protocol: as §1
Assay [3] in a line: Tested for effect of plasma containing platelets (PRP) against arachidonic acid (500 uM) at 50 uM concentration. The format is functional, Homo sapiens. Put shortly: as §1
The nature of assay [4]: Tested for effect of plasma containing platelets (PRP) against U-46,619 (1 uM) at 50 uM concentration. The assay is classed as functional, Homo sapiens. A digest of the protocol:
as §1

Assay [5] can be described thus: Tested for effect of plasma containing platelets (PRP) against arachidonic acid (500 uM) at 100 uM concentration. The assay is classed as functional, Homo sapiens. A digest of the protocol: as §1
Assay [6] can be described thus: Tested for effect of plasma containing platelets (PRP) against U-46,619 (1 uM) at 100 uM concentration. The format is functional, Homo sapiens. Put shortly: as §1
Assay [7] is described as follows: Tested for effect of plasma containing platelets (PRP) against platelet free plasma at 1 uM concentration. The assay is classed as functional. Particulars: Homo sapiens. A digest of the protocol: (§2)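 Hydrazone in ethanol was added to platelet-free plasma (100 μM final) and stirred. At 10-min intervals up to 1 h, aliquots were transferred to PRP (1 μM final). Aggregation to 500 μM arachidonic acid was then measured turbidimetrically at 37 °C. Controls had hydrazone added directly to PRP; seven donors.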

Assay [8] is described as follows: Tested for effect of plasma containing platelets (PRP) against PGH-2 at 0.6 uM concentration. Particulars: Homo sapiens. The format is functional.
Assay [9] is described as follows: Tested for effect of […] against PGH-2 at 100 uM concentration. The assay is classed as functional. Particulars: Homo sapiens, Plasma.
Assay [10] can be described thus: Tested for effect of plasma containing platelets (PRP) against U-46,619 at 100 uM concentration. The format is functional. Particulars: Homo sapiens. A digest of the protocol:
(§3)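 In human PRP, 100 μM hydrazone was tested against aggregation induced by U46619 (1–3 μM) or ADP (5 μM). Aggregation was measured by the Born turbidimetric method at 37 °C over 3 min. Reagents were added as 10-μL aliquots per mL of PRP. Percent inhibition is averaged over nine donors.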

The nature of assay [11]: Tested for effect of plasma containing platelets (PRP) against arachidonic acid at 0.1 uM concentration. Particulars: Homo sapiens. The assay is classed as functional.
The nature of assay [12]: Tested for effect of plasma containing platelets (PRP) against ADP at 100 uM concentration. The format is functional. Particulars: Homo sapiens. A digest of the protocol: as §3
Assay [13] is described as follows: Time to complete inhibition of arachidonic acid (500 uM)-induced aggregation in platelet-rich plasma (PRP). Particulars: Homo sapiens.
A short description of assay [14]: Tested for effect of plasma containing platelets (PRP) against platelet free plasma at 500 uM concentration. The format is functional. Particulars: Homo sapiens. A digest of the protocol: as §2
Assay [15] can be described thus: Tested for effect of plasma containing platelets (PRP) against arachidonic acid at 1 uM concentration. The assay is classed as functional. Particulars: Homo sapiens.

Turning to `CCCCCCCN[C@H]1CCC[C@@H]1CCCCCCC(=O)O` (relative stereo), the Inhibition in assay [1] came out at 76%; in [2] it was 100%; in assay [3] it was 100%; in assay [4], 98%.

Take `CCCCCC(=O)N/N=C1\CCCC1CCCCCCC(=O)O` (stereo not drawn): the Inhibition in [2] was found to be 8%; in assay [3] it was 17%; in assay [4], 6%; in assay [5], 98%; in assay [6], 30%.

Take `CCCCCCN/N=C1\CCCC1CCCCCCC(=O)O` (stereo not drawn): the inhibition at 1 µM in [7] was determined as 29%; in assay [15] it was 99%. This compound displayed an inhibition at 0.6 µM in assay [8] of 6%. The figures for the inhibition at 100 µM in assay [9], in [10] and in assay [12] were 89%, 4% and 6%, respectively. Testing at 0.1 µM in [11] gave an inhibition of 44%. For the same compound, the time to complete inhibition at 500 µM in assay [13] was 27 min. Also, the inhibition at 500 µM in assay [14] worked out at 100%.
